Test results as given in article PMC2669315 (Bioorganic & medicinal chemistry, 2008).
pIC50: −log10 of the molar value.

Tests used:
[1] = test system: Hsp90 client proteins Her2, Raf-1, and Akt; assay: Western blot analysis of Hsp90 client protein degradation in MCF-7 cells; assay type: cell-based, human; details: for pIC50: Homo sapiens, MCF7, 24 h, read-out: Hsp90 client protein degradation IC50s; for degradation of Hsp90 client proteins (Her2, Raf-1, Akt) / effect on actin (non Hsp90-dependent protein): MCF-7 cells, 24 h, western blot
Summary of the method: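 MCF-7 cells were seeded at 1×10^6 per dish and left to attach overnight. Test compound was added at varying concentrations and incubated 24 h at 37 °C, 5% CO2. Cells were then harvested and client protein levels analysed by western blot using a previously reported method.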

Hsp90 [2] = assay type: biochemical, rabbit
MCF-7 cells = assay: Anti-proliferation assay; assay type: cell-based, human
Summary of the method: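 MCF-7 cells were grown in 1:1 DMEM:Ham's F-12 with non-essential amino acids, 2 mM L-glutamine, penicillin/streptomycin and 10% FBS, at 37 °C and 5% CO2. They were seeded at 2000/well and left to attach overnight. Test compound was added at varying concentrations in DMSO (1% final) for 72 hr. Viable cells were measured by MTS/PMS and normalised to 1% DMSO wells as 100% proliferation.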

Her2 = Her2 ELISA in SKBr3 cells; assay type: cell-based, human; details: for fold decrease in Her2 degradative activity for meta substituents: meta chloro or methoxy substituent on the benzamide
Summary of the method: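 SKBr3 cells were grown as for the proliferation assay, seeded at 3000/well, attached overnight, then given test compound at varying concentrations for 24 hr. Cells were washed with ice-cold PBS/1% Tween and fixed in -20 °C methanol (10 min, 4 °C), then blocked 1 hr in 5% BSA/PBST at rt. Rabbit anti-Her2 (1:500) went on overnight at 4 °C, then HRP anti-rabbit IgG (1:1000) for 2 hr at rt. Read-out was chemiluminescence on a luminometer.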

Hsp90 [3] = details: assay validation; cited from earlier work

CC(=O)NC1=C(c2ccc(Cl)cc2)C(=O)c2ccccc2C1=O [Compound 3g]
pIC50 [1]: 4.70 to 5.00 | degradation of Hsp90 client proteins (Her2, Raf-1, Akt) [1]: induced the degradation of these client proteins in a concentration-dependent manner | effect on actin (non Hsp90-dependent protein) [1]: no similar effects on actin

COc1ccc(C2=C(NC(=O)c3ccc(OC)c(-c4cccc(OC)c4)c3)C(=O)c3ccccc3C2=O)cc1 [Compound 11, 3’,6-dimethoxy-N-(3-(4-methoxyphenyl)-1,4-dioxo-1,4-dihydronaphthalen-2-yl)biphenyl-3-carboxamide]
inhibition of luciferase refolding (in words) (Hsp90 [2]): unable to inhibit luciferase refolding

COc1cccc(-c2cc(C(=O)NC3=C(Cl)C(=O)c4ccccc4C3=O)ccc2OC)c1 [Compound 12]
inhibition of luciferase refolding (in words) (Hsp90 [2]): low micromolar activity | pIC50 (MCF-7 cells; Homo sapiens, MCF7, read-out: anti-proliferative activity IC50): 5.52 to 5.77 | pIC50 [1]: 4.70 to 5.00 | degradation of Hsp90 client proteins (Her2, Raf-1, Akt) [1]: induced the degradation of these client proteins in a concentration-dependent manner | effect on actin (non Hsp90-dependent protein) [1]: no similar effects on actin

COc1ccc(C2=C(NC(=O)c3ccccc3Cl)C(=O)c3ccccc3C2=O)cc1 [Compound 13a]
pIC50 [1]: 5.00 to 5.30 | degradation of Hsp90 client proteins (Her2, Raf-1, Akt) [1]: induced the degradation of these client proteins in a concentration-dependent manner | effect on actin (non Hsp90-dependent protein) [1]: no similar effects on actin

COc1ccc(C2=C(NC(=O)c3cccc(Cl)c3)C(=O)c3ccccc3C2=O)cc1 [Compound 13b]
fold decrease in Her2 degradative activity for meta substituents (Her2): 6 fold

COc1ccc(C2=C(NC(=O)c3cccc(OC)c3)C(=O)c3ccccc3C2=O)cc1 [Compound 13e]
fold decrease in Her2 degradative activity for meta substituents (Her2): 15 fold

COc1ccc(C2=C(NC(=O)c3cccc4ccccc34)C(=O)c3ccccc3C2=O)cc1 [Compound 13g]
fold decrease in Her2 activity compared to the corresponding benzamide (4d) (Her2; vs 4d): 3 fold

COc1ccc(C2=C(NC(=O)c3ccc4ccccc4c3)C(=O)c3ccccc3C2=O)cc1 [Compound 13h]
Her2 degradative activity (in words) (Her2): complete loss of Her2 degradative activity

COc1ccc(C2=C(NC(=O)C3CCCCC3)C(=O)c3ccccc3C2=O)cc1 [Compound 13i]
inhibition of luciferase refolding (in words) (Hsp90 [2]): low micromolar activity

CC(=O)C1=C(c2ccccc2)C(=O)c2ccccc2C1=O [HTS1]
fold greater anti-proliferative activity against MCF-7 cells compared to SKBr3 cells (MCF-7 cells; MCF-7 vs SKBr3): 4 fold

CO[C@@H]1[C@@H](OC(N)=O)[C@@H](O)[C@H](Oc2ccc3c(O)c(NC(=O)c4ccc(O)c(CC=C(C)C)c4)c(=O)oc3c2C)OC1(C)C [novobiocin]
reduction of luciferase renaturation by known Hsp90 inhibitors (Hsp90 [3]): significantly reduce the renaturation of luciferase
